In ChEMBL document CHEMBL1275462 (Antimicrob Agents Chemother, 2008) one finds MIC, Activity and IC50 data, which are given here for one compound.

The MIC is the smallest concentration in the dilution series that meets the test's criterion for growth inhibition. As usually defined, the IC50 is the concentration at which inhibition is half-maximal. Higher therefore signals a need for much substance.

The test system of assay [1] is Staphylococcus aureus. Description: Antimicrobial activity against oxacillin-resistant Staphylococcus aureus COLVA harboring Tn1546 transposon by Etest. Type of assay: functional. The method in brief:
(§1)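 Etest and population analysis: overnight cultures plated on TSA with increasing vancomycin, oxacillin or BPR, CFU counted after 48 h at 37°C. For VRSA strains, vancomycin plates also run with constant 1 µg/ml BPR. Vancomycin Etest read after overnight 37°C incubation on TSA with or without 1 µg/ml BPR.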

Assay [2] has as its system Staphylococcus aureus. The assay can be described thus: Antimicrobial activity against methicillin-resistant Staphylococcus aureus COL assessed as concentration required for minimum inhibition of BRP-resistant subpopulation growth. Type of assay: functional. The method, boiled down: (§2)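 Etest (manufacturer's method) and population analysis: overnight cultures serially diluted and plated on TSA with increasing oxacillin or BPR, CFU counted after 48 h at 37°C. Colonies from subpopulations growing at high oxacillin or BPR were picked, restreaked on antibiotic-free TSA for three passages, then retested by population analysis.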

Assay [3] relates to Staphylococcus aureus. The assay can be described thus: Displacement of benzyl-[14C]penicillin from Staphylococcus aureus PBP2 RU130 mutant by in vitro competitive assay. Particulars: COL. The method, boiled down:
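Membranes from PBP 2 insertional mutant RU130 (Tn551 in transpeptidase domain), late exponential phase, 150 µg protein, preincubated with increasing oxacillin or BPR 10 min at 30°C. Then labelled with 20 µg/ml benzyl[14C]penicillin 10 min at 37°C and stopped with excess unlabelled penicillin in SDS. SDS-PAGE with phosphor screen exposure for 2 weeks.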

Assay [4] deals with Staphylococcus aureus. The assay can be described thus: Antimicrobial activity against methicillin-resistant Staphylococcus aureus HAR24 by Etest. Type of assay: functional. The method in brief:
as §2

The subject of assay [5] is Staphylococcus aureus. Description: Antimicrobial activity against methicillin-resistant Staphylococcus aureus BK2464 assessed as concentration required for bacterial subpopulation growth. Type of assay: functional. The method in brief: as §2
Assay [6] deals with Staphylococcus aureus. The assay can be described thus: Antimicrobial activity against methicillin-resistant Staphylococcus aureus HAR24 assessed as concentration required for minimum inhibition of oxacillin-resistant subpopulation growth by Etest. Type of assay: functional. The method, boiled down: as §2
Assay [7] relates to Staphylococcus aureus. Description: Antimicrobial activity against methicillin-resistant Staphylococcus aureus HDE288 by Etest. Type of assay: functional. The method, boiled down: as §2
Assay [8] relates to Staphylococcus aureus. Description: Antimicrobial activity against methicillin-resistant Staphylococcus aureus HPV107 by Etest. Type of assay: functional. The method, boiled down:
as §2

Assay [9] has as its system Staphylococcus aureus. Description: Antimicrobial activity against methicillin-resistant Staphylococcus aureus USA300 assessed as concentration required for minimum inhibition of BRP-resistant subpopulation growth. Type of assay: functional. The method in brief:
as §2

For assay [10], the system named is Staphylococcus aureus. Description: Antimicrobial activity against methicillin-resistant Staphylococcus aureus HPV107 assessed as concentration required for minimum inhibition of BRP-resistant subpopulation growth by Etest. Type of assay: functional. The method, boiled down:
as §2

For assay [11], the system named is Staphylococcus aureus. The assay can be described thus: Antimicrobial activity against vancomycin-intermediate Staphylococcus aureus Mu50 by Etest. Type of assay: functional. The method in brief: as §1
The subject of assay [12] is Staphylococcus aureus. The assay can be described thus: Antimicrobial activity against methicillin-resistant Staphylococcus aureus E2125 assessed as concentration required for minimum inhibition of BRP-resistant subpopulation growth by Etest. Type of assay: functional. The method in brief:
as §2

Assay [13] has as its system Staphylococcus aureus. Description: Antimicrobial activity against methicillin-resistant Staphylococcus aureus E2125 assessed as concentration required for bacterial subpopulation growth. Type of assay: functional. The method, boiled down:
as §2

In assay [14] the test system is Staphylococcus aureus. The assay can be described thus: Antimicrobial activity against methicillin-resistant Staphylococcus aureus HU25 assessed as concentration required for bacterial subpopulation growth. Type of assay: functional. The method in brief: as §2
The next assay has as its target T1, MecA (Staphylococcus aureus, UniProt Q7DHH4).
T1 sequence (Q7DHH4 whole entry): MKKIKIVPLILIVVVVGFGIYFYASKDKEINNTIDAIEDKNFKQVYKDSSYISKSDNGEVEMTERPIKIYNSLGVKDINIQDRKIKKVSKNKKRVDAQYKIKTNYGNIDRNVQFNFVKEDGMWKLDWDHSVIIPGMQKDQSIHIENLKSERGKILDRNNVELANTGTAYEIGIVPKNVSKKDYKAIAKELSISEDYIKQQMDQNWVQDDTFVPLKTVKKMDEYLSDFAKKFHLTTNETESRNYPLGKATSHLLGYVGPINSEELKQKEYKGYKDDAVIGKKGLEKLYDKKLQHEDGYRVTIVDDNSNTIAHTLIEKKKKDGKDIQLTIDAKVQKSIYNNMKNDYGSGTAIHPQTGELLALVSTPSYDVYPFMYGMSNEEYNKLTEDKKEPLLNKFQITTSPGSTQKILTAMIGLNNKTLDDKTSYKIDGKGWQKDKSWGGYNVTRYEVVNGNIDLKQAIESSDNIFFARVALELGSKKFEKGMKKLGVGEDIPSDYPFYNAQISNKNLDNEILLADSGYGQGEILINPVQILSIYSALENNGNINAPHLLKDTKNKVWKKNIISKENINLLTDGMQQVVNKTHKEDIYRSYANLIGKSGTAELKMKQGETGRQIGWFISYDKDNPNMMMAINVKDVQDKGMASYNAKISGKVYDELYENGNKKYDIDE
Description: Inhibition of methicillin-resistant Staphylococcus aureus COL PBP2a by competitive assay. Set-up: species or system Staphylococcus aureus subsp. aureus COL. The method, boiled down: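 Purified soluble PBP 2A (mecA expressed in E. coli, 97% pure) at 0.8 µM, preincubated with drug 30 min at 30°C. Then 20 µM Bocillin FL added for 10 min at 37°C, quenched with SDS-PAGE buffer and boiled. Drug range 0.5–20 µM; for IC50, BPR 0.5–200 µM or oxacillin 5–6,000 µM. Curve fitting.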

Assay [15] concerns Staphylococcus aureus. Description: Antimicrobial activity against methicillin-resistant Staphylococcus aureus HAR24 assessed as concentration required for bacterial subpopulation growth. Type of assay: functional. The method, boiled down: as §2
Assay [16] concerns Staphylococcus aureus. The assay can be described thus: Antimicrobial activity against methicillin-resistant Staphylococcus aureus BK2529 assessed as concentration required for minimum inhibition of oxacillin-resistant subpopulation growth by Etest. Type of assay: functional. The method in brief: as §2
The test system of assay [17] is Staphylococcus aureus. Description: Antimicrobial activity against methicillin-resistant Staphylococcus aureus COL assessed as concentration required for bacterial subpopulation growth. Type of assay: functional. The method, boiled down:
as §2

Assay [18] deals with Staphylococcus aureus. Description: Antimicrobial activity against methicillin-resistant Staphylococcus aureus HU25 by Etest. Type of assay: functional. The method in brief: as §2
For assay [19], the system named is Staphylococcus aureus. The assay can be described thus: Antimicrobial activity against methicillin-resistant Staphylococcus aureus BK2464 assessed as concentration required for minimum inhibition of BRP-resistant subpopulation growth by Etest. Type of assay: functional. The method, boiled down:
as §2

The subject of assay [20] is Staphylococcus aureus. The assay can be described thus: Effect on cell wall composition of Staphylococcus aureus COL at 0.4 ug/ml after 100 mins by HPLC method. Type of assay: functional, organism-based. The method in brief:
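Strain COL was grown in 1-liter cultures at 37°C to OD620 0.4, with or without drug at 0.4 µg/ml in the medium. Peptidoglycan was then purified and analysed by HPLC elution profile.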

In assay [21] the test system is Staphylococcus aureus. The assay can be described thus: Antimicrobial activity against methicillin-resistant Staphylococcus aureus E2125 by Etest. Type of assay: functional. The method, boiled down:
as §2

Assay [22] deals with Staphylococcus aureus. The assay can be described thus: Antimicrobial activity against methicillin-resistant Staphylococcus aureus BK2464 by Etest. Type of assay: functional. The method, boiled down:
as §2

Assay [23] relates to Staphylococcus aureus. The assay can be described thus: Antimicrobial activity against methicillin-resistant Staphylococcus aureus HAR22 assessed as concentration required for bacterial subpopulation growth. Type of assay: functional. The method in brief: as §2

≈ marks a conversion by molar mass, not a printed value. Calls of active or inactive are those of the source.

With `Nc1nc(/C(=N/O)C(=O)N[C@@H]2C(=O)N3C(C(=O)O)=C(/C=C4\CCN([C@@H]5CCNC5)C4=O)CS[C@H]23)ns1` [CEFTOBIPROLE], the minimal inhibitory concentration (MIC) in the assay with Staphylococcus aureus [1] was 1.5 µg/mL (≈ 2.81 µM); against Staphylococcus aureus [4], 1.5 µg/mL (≈ 2.81 µM); against Staphylococcus aureus [7], 0.8 µg/mL (≈ 1.5 µM); in the assay with Staphylococcus aureus [8], 0.8 µg/mL (≈ 1.5 µM); in the assay with Staphylococcus aureus [11] it was 3 µg/mL (≈ 5.61 µM); in the assay with Staphylococcus aureus [18], 3 µg/mL (≈ 5.61 µM). The values for the minimal inhibitory concentration (MIC) in the assay on Staphylococcus aureus [21] and in the assay with Staphylococcus aureus [22] were 0.8 µg/mL (≈ 1.5 µM) and 1.5 µg/mL (≈ 2.81 µM), respectively. In addition, the Activity in the assay on Staphylococcus aureus [2] came to 3 µg/mL; in the assay with Staphylococcus aureus [5], 1.5 µg/mL; in the assay on Staphylococcus aureus [6] it was 1.5 µg/mL; with Staphylococcus aureus [9], 0.8 µg/mL; in the assay with Staphylococcus aureus [10] it was 0.8 µg/mL; in the assay with Staphylococcus aureus [12] it was 1.5 µg/mL. Moreover, the Activity with Staphylococcus aureus [13] was determined as 6 µg/mL; in the assay with Staphylococcus aureus [14], 3 µg/mL; in the assay with Staphylococcus aureus [15], 3 µg/mL; in the assay on Staphylococcus aureus [16], 1.5 µg/mL; in the assay with Staphylococcus aureus [17], 3 µg/mL; in the assay on Staphylococcus aureus [19] it was 3 µg/mL. For the same compound, the Activity with Staphylococcus aureus [23] worked out at 1.5 µg/mL. Also, the outcome in the assay with Staphylococcus aureus [3] was Active. This compound displayed an IC50 on MecA of 3.2 µM. In addition, the result in the assay on Staphylococcus aureus [20] was inactive.
